≈ marks a conversion by molar mass, not a printed value.
Columns and labels:
[1] = test system: Staphylococcus epidermidis; assay: Antibacterial activity against 10^4 CFU methicillin-resistant Staphylococcus epidermidis 09-2 after 18 hrs by CLSI agar dilution method; assay type: functional; settings: 09-2, 18 h
Streptococcus pneumoniae = assay: Antibacterial activity against 10^4 CFU Streptococcus pneumoniae 08-4 after 18 hrs by CLSI agar dilution method; assay type: functional; settings: 08-4, 18 h
Escherichia coli [2] = assay: Antibacterial activity against 10^4 CFU Escherichia coli 08-21 after 18 hrs by CLSI agar dilution method; assay type: functional; settings: 08-21, 18 h
Klebsiella pneumoniae [3] = assay: Antibacterial activity against 10^4 CFU Klebsiella pneumoniae 09-23 after 18 hrs by CLSI agar dilution method; assay type: functional; settings: 09-23, 18 h
Pseudomonas aeruginosa [4] = assay: Antibacterial activity against 10^4 CFU Pseudomonas aeruginosa 09-32 after 18 hrs by CLSI agar dilution method; assay type: functional; settings: 09-32, 18 h
Enterococcus faecalis [5] = assay: Antibacterial activity against 10^4 CFU Enterococcus faecalis 08-10 after 18 hrs by CLSI agar dilution method; assay type: functional; settings: 08-10, 18 h
Enterococcus faecium [6] = assay: Antibacterial activity against 10^4 CFU Enterococcus faecium 08-2 after 18 hrs by CLSI agar dilution method; assay type: functional; settings: 08-2, 18 h
[7] = Cytotoxicity against MDCK cells after 48 hrs by CPE assay; assay type: cell-based, Canis lupus familiaris; settings: dog
In short: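 MDCK cells kept in Minimum Essential Medium with Earle's salt plus 10% fetal bovine serum at 37 °C, 5% CO₂. […] Medium then replaced by assay medium with or without compound. After 48 h exposure, viability read by CPE assay. CC₅₀ calculated by Reed–Muench analysis.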

Klebsiella pneumoniae [8] = assay: Antibacterial activity against 10^4 CFU Klebsiella pneumoniae 09-22 after 18 hrs by CLSI agar dilution method; assay type: functional; settings: 09-22, 18 h
[9] = test system: Staphylococcus epidermidis; assay: Antibacterial activity against 10^4 CFU methicillin-sensitive Staphylococcus epidermidis 09-6 after 18 hrs by CLSI agar dilution method; assay type: functional; settings: 09-6, 18 h
Pseudomonas aeruginosa [10] = assay: Antibacterial activity against 10^4 CFU Pseudomonas aeruginosa ATCC 27853 after 18 hrs by CLSI agar dilution method; assay type: functional; settings: ATCC 27853, 18 h
Staphylococcus aureus [11] = assay: Antibacterial activity against 10^4 CFU methicillin-resistant Staphylococcus aureus 08-1 after 18 hrs by CLSI agar dilution method; assay type: functional; settings: 08-1, 18 h
Escherichia coli [12] = assay: Antibacterial activity against 10^4 CFU Escherichia coli ATCC 25922 after 18 hrs by CLSI agar dilution method; assay type: functional; settings: ATCC 25922, 18 h
Staphylococcus aureus [13] = assay: Antibacterial activity against 10^4 CFU Staphylococcus aureus ATCC 25923 after 18 hrs by CLSI agar dilution method; assay type: functional; settings: ATCC 25923, 18 h
Enterococcus faecalis [14] = assay: Antibacterial activity against 10^4 CFU Enterococcus faecalis 08-12 after 18 hrs by CLSI agar dilution method; assay type: functional; settings: 08-12, 18 h
Staphylococcus aureus [15] = assay: Antibacterial activity against 10^4 CFU methicillin-sensitive Staphylococcus aureus 08-1 after 18 hrs by CLSI agar dilution method; assay type: functional; settings: 08-1, 18 h
Enterococcus faecium [16] = assay: Antibacterial activity against 10^4 CFU Enterococcus faecium 06-7 after 18 hrs by CLSI agar dilution method; assay type: functional; settings: 06-7, 18 h

SMILES | MIC [1] | MIC (Streptococcus pneumoniae) | MIC (Escherichia coli [2]) | MIC (Klebsiella pneumoniae [3]) | MIC (Pseudomonas aeruginosa [4]) | MIC (Enterococcus faecalis [5]) | MIC (Enterococcus faecium [6]) | CC50 at 48 h [7] | MIC (Klebsiella pneumoniae [8]) | MIC [9] | MIC (Pseudomonas aeruginosa [10]) | MIC (Staphylococcus aureus [11]) | MIC (Escherichia coli [12]) | MIC (Staphylococcus aureus [13]) | MIC (Enterococcus faecalis [14]) | MIC (Staphylococcus aureus [15]) | MIC (Enterococcus faecium [16])
CCO/N=C1\CN(c2c(F)cc3c(=O)c(C(=O)O)cn(C4CC4)c3c2OC)CCC1(C)N (stereo not given) | 0.25 µg/mL (≈ 0.56 µM) | 0.25 µg/mL (≈ 0.56 µM) | > 128 µg/mL | > 128 µg/mL | 0.5 µg/mL (≈ 1.12 µM) | 1 µg/mL (≈ 2.24 µM) | 64 µg/mL (≈ 143 µM) | 280 µM | 1 µg/mL (≈ 2.24 µM) | 0.25 µg/mL (≈ 0.56 µM) | 4 µg/mL (≈ 8.96 µM) | 0.25 µg/mL (≈ 0.56 µM) | 128 µg/mL (≈ 287 µM) | 0.25 µg/mL (≈ 0.56 µM) | 128 µg/mL (≈ 287 µM) | 0.25 µg/mL (≈ 0.56 µM) | 128 µg/mL (≈ 287 µM)
CCO/N=C1\CN(c2c(F)cc3c(=O)c(C(=O)O)cn(C4CC4)c3c2F)CCC1(C)N (stereo not given) | 0.5 µg/mL (≈ 1.15 µM) | 4 µg/mL (≈ 9.21 µM) | > 128 µg/mL | > 128 µg/mL | 4 µg/mL (≈ 9.21 µM) | 4 µg/mL (≈ 9.21 µM) | > 128 µg/mL | 288 µM | 4 µg/mL (≈ 9.21 µM) | 0.5 µg/mL (≈ 1.15 µM) | 8 µg/mL (≈ 18.4 µM) | 0.5 µg/mL (≈ 1.15 µM) | 128 µg/mL (≈ 295 µM) | 0.5 µg/mL (≈ 1.15 µM) | > 128 µg/mL | 0.5 µg/mL (≈ 1.15 µM) | > 128 µg/mL
CCO/N=C1\CN(c2nc3c(cc2F)c(=O)c(C(=O)O)cn3C2CC2)CCC1(C)N (stereo not given) | 0.25 µg/mL (≈ 0.599 µM) | 0.25 µg/mL (≈ 0.599 µM) | > 128 µg/mL | > 128 µg/mL | 2 µg/mL (≈ 4.79 µM) | > 128 µg/mL | > 128 µg/mL | 300 µM | > 128 µg/mL | 0.25 µg/mL (≈ 0.599 µM) | 8 µg/mL (≈ 19.2 µM) | 0.25 µg/mL (≈ 0.599 µM) | 128 µg/mL (≈ 307 µM) | 0.125 µg/mL (≈ 0.299 µM) | > 128 µg/mL | 0.25 µg/mL (≈ 0.599 µM) | > 128 µg/mL
CCO/N=C1\CN(c2c(F)cc3c(=O)c(C(=O)O)cn(C4CC4)c3c2OC(F)F)CCC1(C)N (stereo not given) | 0.25 µg/mL (≈ 0.518 µM) | 0.25 µg/mL (≈ 0.518 µM) | 128 µg/mL (≈ 265 µM) | 8 µg/mL (≈ 16.6 µM) | 16 µg/mL (≈ 33.2 µM) | 8 µg/mL (≈ 16.6 µM) | 128 µg/mL (≈ 265 µM) | 518 µM | 16 µg/mL (≈ 33.2 µM) | 0.25 µg/mL (≈ 0.518 µM) | 4 µg/mL (≈ 8.29 µM) | 0.25 µg/mL (≈ 0.518 µM) | 16 µg/mL (≈ 33.2 µM) | 0.125 µg/mL (≈ 0.259 µM) | 32 µg/mL (≈ 66.3 µM) | 0.25 µg/mL (≈ 0.518 µM) | 128 µg/mL (≈ 265 µM)
CO/N=C1\CN(c2c(F)cc3c(=O)c(C(=O)O)cn4c3c2OC[C@@H]4C)CCC1(C)N (stereo not given in full) | 0.25 µg/mL (≈ 0.597 µM) | 0.25 µg/mL (≈ 0.597 µM) | > 128 µg/mL | > 128 µg/mL | 128 µg/mL (≈ 306 µM) | 16 µg/mL (≈ 38.2 µM) | > 128 µg/mL | 1510 µM | 2 µg/mL (≈ 4.78 µM) | 0.25 µg/mL (≈ 0.597 µM) | 8 µg/mL (≈ 19.1 µM) | 0.25 µg/mL (≈ 0.597 µM) | 128 µg/mL (≈ 306 µM) | 0.25 µg/mL (≈ 0.597 µM) | > 128 µg/mL | 0.25 µg/mL (≈ 0.597 µM) | > 128 µg/mL

Reference: ChEMBL document CHEMBL1781961, “Synthesis and in vitro antibacterial activity of 7-(3-alkoxyimino-4-amino-4-methylpiperidin-1-yl) fluoroquinolone derivatives” (Eur J Med Chem, 2011)
